Experimental data gathered from unrelated publications.
Cell line: A-375
Read-out: cell growth or viability

SMILES	test	setting	quantity	result
Cn1nccc1Nc1nccc(-c2ccn([C@H](CO)c3ccc(Cl)c(F)c3)c(=O)c2)n1	resazurin	96 h	IC50	130 nM
O=C(O)/C=C/c1ccc(O)c(O)c1	MTT		IC50	4800 nM
CNC(=O)c1cc(Oc2ccc(NC(=O)Nc3ccc(Cl)c(C(F)(F)F)c3)cc2)ccn1			EC50	4000 nM
CNc1nc2ccccc2n2c(-c3cccc(OC)c3)cnc12	neutral red	96 h	IC50	230 nM
Cn1nccc1Nc1nccc(-c2cc3c(s2)C(C)(C)N(CCN2CCOCC2)C3=O)n1	resazurin	96 h	IC50	350 nM
COc1cc(Nc2nccc(-c3cnn4nc(OC)ccc34)n2)cc(C(F)(F)F)c1	ATP luminescence		IC50	97 nM
CN(C)CCOc1ccc(-c2nc(-c3ccncc3)c(-c3ccc4c(c3)CC/C4=N\O)[nH]2)cc1			EC50	30 nM
O=C(O)c1cc(O)c(O)c(O)c1	MTT		IC50	18700 nM
CC(C)C[C@H](NC(=O)[C@H](Cc1ccccc1)NC(=O)c1cnccn1)B(O)O	ATP luminescence		IC50	11 nM
COc1cc(C(=O)c2csc(-c3ccccc3)n2)cc(OC)c1OC	SRB	96 h	IC50	28 nM
CC(=O)c1ccc(N=Nc2c(C(=O)O)cc(O)c(O)c2O)cc1	MTT		IC50	12900 nM
